Screening data from PubChem BioAssay.
Apaf1 inhib: inhibitors of human Apaf-1 apoptosome. O14727. reconstituted apoptosome caspase-3 activity, DEVD-Rh110 fluorescence. actives 0.71% (n = 330,000). inhibition, % at 20 µM; active = inhibition of at least 40% at 20 µM;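 also: plate controls were DMSO wells for no effect and DEVD-CHO caspase inhibitor wells for full effect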
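Material: biochemical Apaf-1 apoptosome reconstitution. Medium: Hepes buffer, pH 7.5. Also added: cytochrome c activation, bis-DEVD rhodamine 110 substrate. Timing: 30 min compound preincubation, 50 min activation, room temperature. Measured by: rhodamine 110 fluorescence at Ex 480/Em 540 nm.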
PAFAH2 FP inh: PAFAH2 (human) inhibition | inhibition, % at 3.39 µM | recombinant PAFAH2, FP-rhodamine activity probe, fluorescence polarization | actives 0.99% (n = 340,000) | Q99487 | AID 492956;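 active = inhibition above the mean over all tested compounds plus 3 SD, cut at about 30% in these data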;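 also: inhibitors block probe labeling of enzyme so polarization drops; 0% = enzyme with DMSO and 100% = wells lacking PAFAH2 protein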
PAFAH1B2 FP inh: inhibitors of human PAFAH1B2. recombinant PAFAH1B2, FP-rhodamine activity probe, fluorescence polarization. inhibition, % at 3.39 µM. actives 1.2% (n = 340,000);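 active = inhibition above the mean of all tested compounds plus 3 SD, cut at about 24% in these data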;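 also: 0% = enzyme with DMSO and 100% = wells lacking PAFAH1B2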
Target sequence (P68402 whole entry, looked up): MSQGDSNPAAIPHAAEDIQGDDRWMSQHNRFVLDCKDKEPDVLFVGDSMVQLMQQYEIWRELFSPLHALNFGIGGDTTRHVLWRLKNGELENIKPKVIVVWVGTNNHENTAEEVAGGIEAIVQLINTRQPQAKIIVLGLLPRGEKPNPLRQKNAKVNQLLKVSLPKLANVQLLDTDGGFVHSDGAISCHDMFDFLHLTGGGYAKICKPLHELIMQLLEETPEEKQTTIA
PREPL inh: inhibits the human prolyl oligopeptidase-like enzyme; Q4J6C6; recombinant PREPL, fluorescence polarization activity-based probe; inhibition, % at 5.96 µM; actives 0.68% (n = 320,000); AID 2751; in the data active = inhibition above about 43%;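 also: 0% = enzyme with DMSO and 100% = wells lacking enzyme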
PAFAH1B3 inh: inhibitors of human PAFAH1B3 | recombinant PAFAH1B3, FP-rhodamine probe, fluorescence polarization | inhibition, % at 3.39 µM | Q15102 | actives 0.28% (n = 340,000);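 active = inhibition above the screen-wide average of all tested compounds plus 3 SD, cut at about 25% in these data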;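 also: 0% = enzyme with DMSO only and 100% = wells lacking PAFAH1B3 protein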
Target sequence (Q15102 whole entry, looked up): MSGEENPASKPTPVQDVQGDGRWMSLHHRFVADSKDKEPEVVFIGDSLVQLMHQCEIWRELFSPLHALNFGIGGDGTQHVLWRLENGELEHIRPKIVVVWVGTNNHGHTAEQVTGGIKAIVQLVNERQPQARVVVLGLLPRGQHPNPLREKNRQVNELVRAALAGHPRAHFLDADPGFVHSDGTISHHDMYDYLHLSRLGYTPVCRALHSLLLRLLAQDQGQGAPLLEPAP
pPAFAH inh: inhibitors of human plasma PAF acetylhydrolase (pPAFAH). recombinant pPAFAH, FP-rhodamine probe fluorescence polarization. AID 463082. actives 1.5% (n = 330,000). Q13093. inhibition, % at 3.39 µM;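 active = inhibition above the mean inhibition across the screen plus 3 SD, cut at about 25% in these data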;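 also: inhibitors block binding of the rhodamine activity-based probe so polarization drops; 0% = enzyme with DMSO and 100% = wells lacking pPAFAH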
PAFAH2 confirm: confirmation of human PAFAH2 inhibitors | shares compounds with PAFAH2 FP inh | recombinant PAFAH2, FP-rhodamine activity probe, fluorescence polarization | inhibition, % at 3.39 µM | actives 65% (n = 2,300);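 active = mean inhibition over three repeats above a set limit taken from the earlier primary screen, cut at about 30% in these data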;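 also: inhibitor blocks binding of rhodamine activity probe so polarization falls; 0% = enzyme with DMSO and 100% = wells lacking PAFAH2 protein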
Numbers without * were called inactive; x = no result shown. Shown are actives, neighbours in structure and some others; about 3.5% of the full set was active somewhere.

SMILES | Apaf1 inhib | PAFAH2 FP inh | PAFAH1B2 FP inh | PREPL inh | PAFAH1B3 inh | pPAFAH inh | PAFAH2 confirm
Cc1ccccc1C(=O)OCc1nnc(-c2ccc(Cl)cc2)o1 | 16 | 33* | 4 | 23 | 1 | -2 | 25
CC(=O)OCC(=O)Nc1cc(S(=O)(=O)N2CCCCCC2)ccc1Cl | -8 | 3 | 6 | -8 | -2 | -3 | x
O=C(NNC(=O)c1ccc2[nH]c(=O)c(=O)[nH]c2c1)c1cccc(Br)c1 | -7 | 2 | 5 | 5 | 7 | 0 | x
O=C(NCCc1c[nH]c2ccccc12)C(=O)c1c[nH]c2ccccc12 | 3 | -6 | 5 | -24 | -1 | 10 | x
COc1ccc(C(=O)OCC(=O)NC(=O)NC2CCCC2)cc1OC | 2 | 30* | -4 | 18 | 9 | -3 | 27
CCC(CO)Oc1cc(NC(=O)Cc2ccccc2F)c2ncn(C(C)C)c2c1 (centres undefined) | 5 | 40* | 6 | 16 | 9 | 19 | 20
Cc1cccc(/C=N/NC(=O)c2ccc(F)cc2)n1 | 4 | -4 | 9 | 1 | 15 | 1 | x
CCCc1cc(=O)oc2c3c(cc(OCC(=O)N[C@@H](CSC)C(=O)O)c12)OC(C)(C)CC3 | 0 | 34* | 10 | x | 3 | x | 28
CC(C)CNC(=O)COC(=O)c1n[nH]c2ccccc12 | -5 | 56* | 4 | 1 | 7 | 1 | 39*
Nc1ccc(C(=O)OCC(=O)Nc2cc([N+](=O)[O-])ccc2F)cc1 | -9 | 83* | 0 | 16 | -6 | 12 | 82*
COc1ccc2[nH]c(=O)c(CN(Cc3nnnn3Cc3ccco3)C3CCCCC3)cc2c1 | 16 | 4 | 0 | 9 | 3 | 9 | x
NC(=O)C1CC(=O)N(c2ccc(OCC(=O)N3CCCC3)cc2)C1 (centres undefined) | x | 57* | 2 | x | 6 | x | 48*
NC(=O)c1ccsc1NC(=O)COC(=O)C1CC2CCCC(C1)C2=O (centres undefined) | -4 | 8 | -2 | 12 | 0 | 1 | x
COc1cccc(/C=C2\SC(=S)N(C(Cc3ccccc3)C(=O)O)C2=O)c1 (centres undefined) | 5 | 33* | 5 | -3 | 0 | 3 | 16
NC(=S)n1[nH]c(-c2ccc([N+](=O)[O-])cc2)c(N=Nc2cccc(Cl)c2)c1=O | 16 | 36* | 16 | x | 17 | x | 25
N#CC(Cc1ccccc1)(Cc1ccccc1)C(=O)NN | -1 | 2 | -2 | -4 | -7 | 3 | x
Cc1cc(=O)[nH]c(SCC(=O)Nc2nc(-c3ccccc3)cs2)n1 | 1 | 8 | 4 | -8 | 8 | 4 | x
COc1ccc(NC(=O)NNC(=O)c2ccc(-c3ccccc3)cc2)cc1 | 10 | -3 | -6 | 5 | 2 | 8 | x
CCCCOC(=O)n1c(=O)oc2ccc(S(=O)(=O)N3CCCCC3)cc21 | 2 | 66* | 8 | 1 | 8 | 12 | 61*
O=C(COC(=O)/C=C/c1ccco1)NCc1ccco1 | 5 | 37* | 11 | 18 | 17 | 4 | 20
CCN(CC(=O)NCc1ccc(Cl)cc1)C(=O)NCc1ccc(Cl)cc1 | 6 | 17 | 8 | -12 | -3 | 5 | x
C[C@H](NC(CCc1ccccc1)C(=O)O)C(=O)N1CCC[C@H]1C(=O)O (some centres undefined) | 6 | x | x | 11 | x | -2 | x
CN(Cc1cccc(C(F)(F)F)c1)Cc1nc(-c2cnccn2)no1 | -3 | 1 | 0 | 3 | 10 | 4 | x
O=C(COC(=O)CC1CC2CCC1C2)NCc1ccc(F)cc1 (centres undefined) | 12 | 50* | 15 | 0 | 16 | 22 | 39*
CCOC(=O)N1CCN(C(=O)c2cccc(S(=O)(=O)Nc3ccc(F)cc3)c2)CC1 | x | 3 | 1 | x | 1 | x | x
SMILES | Apaf1 inhib | PAFAH2 FP inh | PAFAH1B2 FP inh | PREPL inh | PAFAH1B3 inh | pPAFAH inh | PAFAH2 confirm
C=CCNC(=O)COC(=O)/C=C/c1cccs1 | 2 | 49* | 1 | -2 | 6 | -2 | 26
CCc1ccccc1NC(=S)N(CCN1CCOCC1)C1CCN(C(C)=O)CC1 | 1 | -1 | -1 | 2 | -4 | 1 | x
CC(C)=CC(=O)OCC(=O)Nc1ccc(Cl)cc1 | 8 | 80* | 3 | 3 | 4 | 13 | 78*
Cc1ccc(C(=O)NNC(=O)c2csc(N3CCOCC3)n2)s1 | 2 | 7 | 4 | 1 | 5 | 0 | x
C=CCNC(=O)c1onc(CSc2ccccc2CC)c1C(=O)O | 0 | 49* | 11 | -3 | 3 | 3 | 36*
CCOc1ccc(CN(C)C(=O)c2cc(S(=O)(=O)N3CCCC3)ccc2C)cc1 | 2 | 12 | 6 | 13 | -1 | -2 | x
CCN(CC)S(=O)(=O)c1ccc(N2CCN(C)CC2)c(NC(=O)CN2C(=O)NC3(CCCCC3)C2=O)c1 | x | -3 | 8 | x | 9 | x | x
CC(=O)Nc1ccc(C(=O)OCC(=O)Nc2ccc(S(=O)(=O)N3CCOCC3)cc2)cc1 | 14 | 10 | 1 | 17 | 10 | -6 | x
O=C(CS(=O)(=O)Cc1ccccc1)Nc1ccc(Cl)cn1 | 11 | 61* | 9 | -6 | 1 | 18 | 40*
CCCC(C)NC(=O)COC(=O)c1ccccc1SCC(=O)NC(C)CCC (centres undefined) | 6 | 39* | 1 | -3 | 2 | 6 | 43*
CCCc1c(C(=O)NNc2ccc(C)cc2)cnn1-c1ccccc1 | 16 | 33* | 4 | -1 | -1 | 4 | 14
O=C(COC(=O)c1ccc(F)c(S(=O)(=O)N2CCOCC2)c1)NC1CCCCC1 | -8 | 71* | 2 | 3 | -1 | 2 | 60*
Cc1ccc(S(=O)(=O)N2CCCCC2)cc1NC(=O)COC(=O)C1=COCCO1 | -1 | 50* | 5 | 11 | 4 | 6 | 40*
O=C(COC(=O)c1ccc(F)c(S(=O)(=O)N2CCOCC2)c1)NCc1ccc(F)cc1 | 5 | 33* | 2 | -4 | 11 | 0 | 25
CCOc1cc(/C=C2\C(=O)N(c3nc(-c4ccc(Br)cc4)cs3)N=C2c2ccccc2)ccc1O | 53* | 55* | 2 | 17 | 15 | 41* | 45*
O=C(CN1CCN(S(=O)(=O)c2ccccc2[N+](=O)[O-])CC1)NC(=O)NCc1ccco1 | -4 | 2 | 5 | 8 | -3 | 3 | x
Cn1c(=O)[nH]c(=O)c2c1nc(N1CCOCC1)n2CCSc1nnnn1-c1ccccc1 | -22 | -3 | 4 | 6 | 0 | 5 | x
COc1ccc(CNC(=O)CSc2n[nH]c(N)n2)cc1 | 4 | 1 | 5 | 1 | 0 | -1 | x
